Assay results reported in ChEMBL document CHEMBL4024747, “Design, Synthesis, and Biological Activities of Vibsanin B Derivatives: A New Class of HSP90 C-Terminal Inhibitors” (J Med Chem, 2017).
Active and inactive are the calls of the source. The rule behind the calls is not given here.

Columns and labels:
[1] = Half life of compound in toluene at 110 degreeC by HPLC analysis; type: physicochemical
Method in brief: (§1)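 Thermostability in toluene at 110 °C or 60 °C followed by HPLC; half-life estimated.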

[2] = molecular target: T1, Heat shock protein HSP90 (Homo sapiens) (UniProt P07900+P08238); assay: Inhibition of HSP90 in human BT474 cells assessed as decrease in p-Akt expression at 1.25 to 5 uM after 24 hrs by Western blot analysis; type: cell-based
Method in brief: (§2)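 BT474 cells lysed directly in 2× Laemmli buffer; proteins resolved on 12% acrylamide gel and transferred to PVDF. Blocked overnight at 4 °C in 5% skim milk, then probed 1 h at room temperature with antibodies to HER2, pAkt, CDK4, HSP90, HSP70 and HSP27. Chemiluminescent detection with β-actin as loading control; run in triplicate.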

[3] = tested on: BT-474; assay: Cell cycle arrest in human BT474 cells assessed as accumulation at G2/M phase at 2.5 uM after 16 hrs by propidium iodide-staining based FACS analysis (reference value: 15.79%); type: functional
[4] = tested on: Huh-7; assay: Antiproliferative activity against human HuH7 cells assessed as reduction in cell viability after 48 hrs by MTT assay; type: functional, cell-based; details: Huh-7, 48 h
[5] = species on record: Danio rerio; assay: Toxicity in 3 days post fertilized zebrafish embryo assessed as changes in embryonic phenotypes at 4 to 16 uM after 12 hrs; details: in vivo
[6] = tested on: SW480; assay: Antiproliferative activity against human SW480 cells assessed as reduction in cell viability after 48 hrs by MTT assay; type: functional, cell-based; details: SW480, 48 h
[7] = molecular target: T1, Heat shock protein HSP90 (Homo sapiens); assay: Inhibition of HSP90 in human BT474 cells assessed as decrease in Her2 protein expression at 1.25 to 5 uM after 24 hrs by Western blot analysis; type: cell-based; method in brief: as §2
[8] = molecular target: Luciferin 4-monooxygenase (Photinus pyralis) (UniProt P08659); assay: Inhibition of firefly luciferase activity using luciferin substrate at 10 uM after 30 mins by luminescence assay
Sequence of Luciferin 4-monooxygenase (Photinus pyralis) (P08659 whole entry): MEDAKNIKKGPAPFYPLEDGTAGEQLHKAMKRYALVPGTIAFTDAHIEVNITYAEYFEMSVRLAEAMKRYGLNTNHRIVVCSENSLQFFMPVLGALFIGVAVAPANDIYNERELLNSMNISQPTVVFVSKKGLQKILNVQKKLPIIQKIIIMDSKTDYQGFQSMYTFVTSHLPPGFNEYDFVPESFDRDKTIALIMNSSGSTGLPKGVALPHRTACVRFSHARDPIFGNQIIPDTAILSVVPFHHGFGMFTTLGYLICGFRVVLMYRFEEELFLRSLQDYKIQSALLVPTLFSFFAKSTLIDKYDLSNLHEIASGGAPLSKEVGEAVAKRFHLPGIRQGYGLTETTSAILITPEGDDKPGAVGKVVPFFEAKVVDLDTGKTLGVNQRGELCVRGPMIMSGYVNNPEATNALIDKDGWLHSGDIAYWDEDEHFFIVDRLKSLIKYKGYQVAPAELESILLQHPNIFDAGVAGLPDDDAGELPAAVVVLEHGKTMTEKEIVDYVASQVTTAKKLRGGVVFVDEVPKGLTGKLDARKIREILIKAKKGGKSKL

[9] = tested on: BT-474; assay: Cell cycle arrest in human BT474 cells assessed as accumulation at S phase at 2.5 uM after 16 hrs by propidium iodide-staining based FACS analysis (reference value: 8.52%); type: functional
[10] = tested on: BEAS-2B; assay: Cytotoxicity against human BEAS2B cells assessed as reduction in cell viability after 48 hrs by MTT assay; type: cell-based
[11] = tested on: BT-474; assay: Cell cycle arrest in human BT474 cells assessed as accumulation at subG1 phase at 2.5 uM after 16 hrs by propidium iodide-staining based FACS analysis (reference value: 0.81%); type: functional
[12] = molecular target: Heat shock protein HSP 90-beta (Homo sapiens) (UniProt P08238); assay: Inhibition of FITC-geldanamycin binding to human FLAG-tagged HSP90beta N-terminal domain
Sequence of Heat shock protein HSP 90-beta (Homo sapiens) (P08238 whole entry, the tested form may be a part): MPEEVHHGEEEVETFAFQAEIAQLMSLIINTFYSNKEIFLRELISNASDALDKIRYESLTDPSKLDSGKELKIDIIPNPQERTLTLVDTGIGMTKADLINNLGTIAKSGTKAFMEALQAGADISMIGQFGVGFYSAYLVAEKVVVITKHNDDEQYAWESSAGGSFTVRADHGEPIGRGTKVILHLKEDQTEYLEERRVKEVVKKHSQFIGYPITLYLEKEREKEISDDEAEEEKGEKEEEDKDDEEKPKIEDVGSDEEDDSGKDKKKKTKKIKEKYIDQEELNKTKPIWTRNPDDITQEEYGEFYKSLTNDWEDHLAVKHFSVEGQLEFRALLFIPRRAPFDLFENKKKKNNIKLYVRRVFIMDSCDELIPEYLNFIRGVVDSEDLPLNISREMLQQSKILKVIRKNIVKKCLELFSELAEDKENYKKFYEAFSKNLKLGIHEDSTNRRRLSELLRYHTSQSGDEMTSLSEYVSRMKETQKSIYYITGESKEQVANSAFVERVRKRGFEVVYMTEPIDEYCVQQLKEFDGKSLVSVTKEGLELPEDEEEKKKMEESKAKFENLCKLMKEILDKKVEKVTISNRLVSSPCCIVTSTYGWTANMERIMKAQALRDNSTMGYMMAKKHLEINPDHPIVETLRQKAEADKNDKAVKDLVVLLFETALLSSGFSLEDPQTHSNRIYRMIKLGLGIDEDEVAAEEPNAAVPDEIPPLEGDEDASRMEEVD

[13] = molecular target: T1, Heat shock protein HSP90 (Homo sapiens); assay: Inhibition of HSP90 in human BT474 cells assessed as decrease in c-Raf protein expression at 1.25 to 5 uM after 24 hrs by Western blot analysis; type: cell-based
[14] = tested on: BT-474; assay: Cell cycle arrest in human BT474 cells assessed as accumulation at G0/G1 phase at 2.5 uM after 16 hrs by propidium iodide-staining based FACS analysis (reference value: 74.88%); type: functional
[15] = Half life of compound in toluene at 60 degreeC by HPLC analysis; type: physicochemical; method in brief: as §1
[16] = tested on: AGS; assay: Antiproliferative activity against human AGS cells assessed as reduction in cell viability after 48 hrs by MTT assay; type: functional, cell-based
[17] = molecular target: T1, Heat shock protein HSP90 (Homo sapiens); assay: Inhibition of HSP90 in human BT474 cells assessed as induction of HSP70 expression at 1.25 to 5 uM after 24 hrs by Western blot analysis; type: cell-based; method in brief: as §2
[18] = molecular target: Heat shock protein HSP 90-alpha (Homo sapiens) (UniProt P07900); assay: Inhibition of FITC-geldanamycin binding to human FLAG-tagged HSP90alpha N-terminal domain
[19] = tested on: BT-474; assay: Cell cycle arrest in human BT474 cells assessed as accumulation at G2/M phase at 5 uM after 16 hrs by propidium iodide-staining based FACS analysis (reference value: 15.79%); type: functional
[20] = tested on: SMMC-7721; assay: Antiproliferative activity against human SMMC7721 cells assessed as reduction in cell viability after 48 hrs by MTT assay; type: functional, cell-based; details: SMMC-7721, 48 h
[21] = tested on: BT-474; assay: Cell cycle arrest in human BT474 cells assessed as accumulation at S phase at 5 uM after 16 hrs by propidium iodide-staining based FACS analysis (reference value: 8.52%); type: functional
[22] = molecular target: Heat shock protein HSP 90-beta (Homo sapiens) (UniProt P08238); assay: Inhibition of recombinant human Biotin-labeled N-terminal His/Avi-tagged HSP90beta C-terminal domain (527 to 724 residues) expressed in Escherichia coli interaction with GST-tagged Cyp40 at 1 to 100 uM after 30 mins by Alphascreen assay
Method in brief: (§3)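 AlphaScreen assay: biotin-labelled HSP90β C-terminus (aa 527–724) mixed with GST-Cyp40 and compound (1–100 μM; novobiocin 500 μM) for 30 min at room temperature. Glutathione acceptor beads added for 30 min, then streptavidin donor beads for 10 min. Excitation at 680 nm, emission read at 520–620 nm; percent activity calculated against enzyme and background wells.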

[23] = tested on: HepG2; assay: Antiproliferative activity against human HepG2 cells assessed as reduction in cell viability after 48 hrs by MTT assay; type: functional, cell-based; details: HepG2, 48 h
[24] = tested on: SK-BR-3; assay: Antiproliferative activity against human SKBR3 cells assessed as reduction in cell viability after 48 hrs by MTT assay; type: functional, cell-based; details: SK-BR-3, 48 h
[25] = tested on: HeLa; assay: Antiproliferative activity against human HeLa cells assessed as reduction in cell viability after 48 hrs by MTT assay; type: functional, cell-based
[26] = molecular target: Heat shock protein HSP 90-beta (Homo sapiens) (UniProt P08238); assay: Inhibition of recombinant human Biotin-labeled N-terminal His/Avi-tagged HSP90beta C-terminal domain (527 to 724 residues) expressed in Escherichia coli interaction with GST-tagged Cyp40 at 100 uM after 30 mins by Alphascreen assay; method in brief: as §3
[27] = tested on: MCF7; assay: Antiproliferative activity against human MCF7 cells assessed as reduction in cell viability after 48 hrs by MTT assay; type: functional, cell-based; details: MCF7, 48 h
[28] = Stability of compound in pH 7.4 PBS at 37 degreeC after 12 hrs by HPLC analysis; type: physicochemical; details: buffer, pH 7.4, 12 h
Method in brief: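 Solution stability determined by HPLC after incubation in PBS pH 7.4 at 37 °C for 12 h.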

[29] = tested on: A549; assay: Antiproliferative activity against human A549 cells assessed as reduction in cell viability after 48 hrs by MTT assay; type: functional, cell-based; details: A549, 48 h
[30] = tested on: BT-474; assay: Antiproliferative activity against human BT474 cells assessed as reduction in cell viability after 48 hrs by MTT assay; type: functional, cell-based; details: BT-474, 48 h
[31] = Drug metabolism in deionized water assessed as compound decomposition at 100 degreeC after 10 mins by HPLC analysis relative to control; type: physicochemical; details: read-out: Drug metabolism
Method in brief: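 Thermostability determined by HPLC after heating in deionized water at 100 °C for 10 min; decomposition recorded in percent.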

[32] = molecular target: T1, Heat shock protein HSP90 (Homo sapiens); assay: Inhibition of HSP90 in human BT474 cells assessed as induction of HSP27 expression at 1.25 to 5 uM after 24 hrs by Western blot analysis; type: cell-based; method in brief: as §2
[33] = tested on: BT-474; assay: Cell cycle arrest in human BT474 cells assessed as accumulation at G0/G1 phase at 5 uM after 16 hrs by propidium iodide-staining based FACS analysis (reference value: 74.88%); type: functional
[34] = tested on: MDA-MB-468; assay: Antiproliferative activity against human MDA-MB-468 cells assessed as reduction in cell viability after 48 hrs by MTT assay; type: functional, cell-based; details: MDA-MB-468, 48 h
[35] = tested on: HL-60; assay: Antiproliferative activity against human HL60 cells assessed as reduction in cell viability after 48 hrs by MTT assay; type: functional, cell-based; details: HL-60, 48 h
[36] = species on record: Oryctolagus cuniculus; assay: Inhibition of HSP90 in rabbit reticulocyte lysate assessed as decrease in HSP90-dependant refolding of firefly luciferase at 10 uM after 30 mins by luciferase gene based assay
Method in brief: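 Firefly luciferase heat-denatured at 41 °C for 10 min, then added with rabbit reticulocyte lysate to compounds at 10 μM. Renaturation at room temperature for 3 h; luciferin substrate added and luminescence read. Refolding expressed relative to DMSO; novobiocin at 500 μM as reference. Three independent experiments.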

[37] = tested on: BT-474; assay: Cell cycle arrest in human BT474 cells assessed as accumulation at subG1 phase at 5 uM after 16 hrs by propidium iodide-staining based FACS analysis (reference value: 0.81%); type: functional
[38] = molecular target: T1, Heat shock protein HSP90 (Homo sapiens); assay: Inhibition of HSP90 in human BT474 cells assessed as decrease in CDK4 protein expression at 1.25 to 5 uM after 24 hrs by Western blot analysis; type: cell-based; method in brief: as §2
[39] = Stability of compound in DMSO at 4 degreeC after 4 weeks HPLC analysis; type: physicochemical; details: 672 h

half-life [1]: 5 min
inhibition [2]: Active
IC50 [4]: 860 nM
IC50 [6]: 800 nM
inhibition [7]: Active
inhibition [8]: inactive
inhibition [12]: inactive
inhibition [13]: Active
half-life [15]: 20 min
IC50 [16]: 860 nM
inhibition [17]: Active
inhibition [18]: inactive
IC50 [20]: 2940 nM
inhibition [22]: Active
IC50 [23]: 2260 nM
IC50 [24]: 1120 nM
IC50 [25]: 590 nM
inhibition [26]: Active
IC50 [27]: 550 nM
Stability [28]: Stable
IC50 [29]: 940 nM
IC50 [30]: 2640 nM
degraded at 10 min [31]: 2.3%
inhibition [32]: Active
IC50 [34]: 760 nM
IC50 [35]: 840 nM
inhibition [36]: Active
inhibition [38]: Active
Stability [39]: Stable
Compound: CC(C)=CCC[C@]1(C)/C=C/[C@@H](OC(=O)C=C(C)C)[C@](C)(O)/C=C/C(=O)/C(CN2CCN(C)CC2)=C\C1
Activity [3]: 19.49%
Activity [5]: Non-Toxic
Activity [9]: 5.3%
IC50 [10]: 2840 nM
Activity [11]: 2.03%
Activity [14]: 73.18%
Activity [19]: 25.6%
Activity [21]: 8.33%
Activity [33]: 61.89%
Activity [37]: 4.18%
